Legend:
[1] = Total plasma concentration in mouse at 3 mg/kg administered via oral gavage measured after 16 hrs post dose by LC/MS/MS analysis; format: ADME, organism-based
In short: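 Mice dosed by oral gavage in 0.5% MC:0.5% Tween or PEG:D5W 3:1. 50 μL blood taken retro-orbitally into LiHep tubes; in chronically dosed animals the trough sample came before the morning dose. Kept on ice, plasma separated by centrifugation at 2823g, 5 min, stored at −20 °C until analysis.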

[2] = biological target: T1, Signal peptide peptidase-like 2A (Mus musculus, UniProt Q9JJF9); experiment: Inhibition of mouse SPPL2a expressed in human U2OS cells using EGFP-labeled TNFalpha (1 to 77 residues) NLS as substrate after 24 hrs by Hoechst staining based high content imaging assay; format: cell-based
T1 sequence (Q9JJF9 whole entry): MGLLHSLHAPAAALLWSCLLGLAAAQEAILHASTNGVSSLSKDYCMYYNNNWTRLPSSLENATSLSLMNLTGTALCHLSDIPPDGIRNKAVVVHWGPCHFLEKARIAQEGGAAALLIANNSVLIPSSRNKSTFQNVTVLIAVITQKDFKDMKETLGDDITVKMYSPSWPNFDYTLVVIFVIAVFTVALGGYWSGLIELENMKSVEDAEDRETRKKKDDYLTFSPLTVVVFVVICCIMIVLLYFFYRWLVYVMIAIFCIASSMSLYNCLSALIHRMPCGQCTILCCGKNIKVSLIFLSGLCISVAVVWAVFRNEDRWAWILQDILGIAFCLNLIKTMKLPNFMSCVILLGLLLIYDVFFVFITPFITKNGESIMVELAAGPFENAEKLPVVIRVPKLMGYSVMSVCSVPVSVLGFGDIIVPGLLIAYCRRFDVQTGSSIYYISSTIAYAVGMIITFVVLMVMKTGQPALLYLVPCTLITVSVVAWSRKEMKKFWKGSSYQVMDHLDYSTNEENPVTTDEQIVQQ
In short: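 Stable U-2 OS lines expressing human SPPL2a, SPPL2b or SPP constitutively (mouse SPPL2a line analogous, mouse TNFα(aa1-77)-NTF-EGFP-NLS) with doxycycline-inducible EGFP substrate. 3000 cells/well, 3−4 h, then 11-point inhibitor 100 μM to 1 nM, 0.9% DMSO, 5 μg/mL doxycycline, 24 h 37 °C. PFA fixed, Hoechst nuclei; nuclear minus cytoplasmic EGFP intensity; inhibition vs 0.5 μM reference and DMSO; IC50 by nonlinear regression.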

[3] = biological target: T2, Signal peptide peptidase-like 2A (Rattus norvegicus, UniProt D3ZNG3); experiment: Inhibition of rat SPPL2a expressed in human U2OS cells using EGFP-labeled TNFalpha (1 to 77 residues) NLS as substrate after 24 hrs by Hoechst staining based high content imaging assay; format: cell-based
T2 sequence (D3ZNG3 whole entry): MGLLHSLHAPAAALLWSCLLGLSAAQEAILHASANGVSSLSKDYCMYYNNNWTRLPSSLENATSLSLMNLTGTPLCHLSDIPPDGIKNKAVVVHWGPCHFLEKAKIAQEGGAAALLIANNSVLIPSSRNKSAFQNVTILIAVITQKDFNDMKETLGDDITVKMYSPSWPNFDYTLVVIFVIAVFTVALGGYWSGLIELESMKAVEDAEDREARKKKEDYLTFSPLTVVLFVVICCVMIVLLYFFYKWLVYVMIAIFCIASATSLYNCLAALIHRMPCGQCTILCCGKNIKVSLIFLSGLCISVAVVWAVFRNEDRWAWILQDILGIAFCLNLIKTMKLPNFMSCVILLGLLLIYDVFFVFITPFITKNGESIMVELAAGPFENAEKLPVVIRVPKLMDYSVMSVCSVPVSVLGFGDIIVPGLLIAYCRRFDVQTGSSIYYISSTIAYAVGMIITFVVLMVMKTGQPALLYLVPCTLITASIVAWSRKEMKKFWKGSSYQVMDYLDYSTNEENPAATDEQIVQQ
In short: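 Stable U-2 OS line with constitutive rat SPPL2a and doxycycline-inducible rat TNFα(aa1-77)-NTF–EGFP-NLS; 3000 cells/well, 3–4 h at 37 °C, then inhibitor in doxycycline medium, 11-point, 100 μM–1 nM final (0.9% DMSO, 5 μg/mL doxycycline), 24 h. PFA fixation, Hoechst nuclei; nuclear minus cytoplasmic-ring EGFP intensity. Normalised to DMSO and reference-inhibitor controls; IC50 by nonlinear regression.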

SMILES: Cc1ncc(F)cc1NC(=O)C[C@H](C(=O)N[C@@H]1C(=O)N2CC3(CC3)CN2C(=O)c2ccccc21)C1CC1
- concentration at 16 h [1]: 0.8 nM
- IC50 [2]: 0.18 µM
- IC50 [3]: 0.056 µM
